Measured values from ChEMBL document CHEMBL4406881, “Design, synthesis and biological evaluation of benzoylacrylic acid shikonin ester derivatives as irreversible dual inhibitors of tubulin and EGFR” (Bioorg Med Chem, 2019).

Legend:
[1] = system: A549; assay: Induction of apoptosis in human A549 cells assessed as high mitochondrial membrane potential after 20 mins by JC-1 staining-based flow cytometric analysis (reference value: 90.6%); assay type: functional
[2] = system: A549; assay: Induction of apoptosis in human A549 cells assessed as low mitochondrial membrane potential after 20 mins by JC-1 staining-based flow cytometric analysis (reference value: 6.3%); assay type: functional
[3] = Cytotoxicity against human LO2 cells assessed as reduction in cell viability after 24 hrs by MTT assay; assay type: cell-based, L02
Summary of the method: (§1)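 MTT colorimetric assay. Cells in log phase in medium with 10% FBS were seeded at 10⁴ cells/well and left overnight at 37 °C, 5% CO₂ to reattach. Compounds were added at 0.1, 1, 10 and 100 μM in 10% FBS for 24 h. IC50 reported as mean ± SD of three independent experiments.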

[4] = system: A549; assay: Antiproliferative activity against human A549 cells assessed as reduction in cell viability after 24 hrs by MTT assay; assay type: functional, cell-based; details: A549, 24 h
[5] = system: MCF7; assay: Antiproliferative activity against human MCF7 cells assessed as reduction in cell viability after 24 hrs by MTT assay; assay type: functional, cell-based; details: MCF7, 24 h; summary of the method: as §1
[6] = system: HeLa; assay: Antiproliferative activity against human HeLa cells assessed as reduction in cell viability after 24 hrs by MTT assay; assay type: functional, cell-based; summary of the method: as §1
[7] = system: NCI-H460; assay: Antiproliferative activity against human H460 cells assessed as reduction in cell viability after 24 hrs by MTT assay; assay type: functional, cell-based; details: NCI-H460, 24 h; summary of the method: as §1
[8] = system: NCI-H1975; assay: Antiproliferative activity against human NCI-H1975 cells assessed as reduction in cell viability after 24 hrs by MTT assay; assay type: functional, cell-based; details: NCI-H1975, 24 h; summary of the method: as §1
[9] = biological target: T1, Epidermal growth factor receptor (Homo sapiens, UniProt P00533); assay: Inhibition of C-terminal His-tagged N-terminal GST-tagged human EGFR (668 to 1210 residues) expressed in baculovirus infected Sf9 cells after 30 mins in presence of gamma-[32p-ATP] binding assay
T1 sequence (P00533 whole entry, the tested form may be a part): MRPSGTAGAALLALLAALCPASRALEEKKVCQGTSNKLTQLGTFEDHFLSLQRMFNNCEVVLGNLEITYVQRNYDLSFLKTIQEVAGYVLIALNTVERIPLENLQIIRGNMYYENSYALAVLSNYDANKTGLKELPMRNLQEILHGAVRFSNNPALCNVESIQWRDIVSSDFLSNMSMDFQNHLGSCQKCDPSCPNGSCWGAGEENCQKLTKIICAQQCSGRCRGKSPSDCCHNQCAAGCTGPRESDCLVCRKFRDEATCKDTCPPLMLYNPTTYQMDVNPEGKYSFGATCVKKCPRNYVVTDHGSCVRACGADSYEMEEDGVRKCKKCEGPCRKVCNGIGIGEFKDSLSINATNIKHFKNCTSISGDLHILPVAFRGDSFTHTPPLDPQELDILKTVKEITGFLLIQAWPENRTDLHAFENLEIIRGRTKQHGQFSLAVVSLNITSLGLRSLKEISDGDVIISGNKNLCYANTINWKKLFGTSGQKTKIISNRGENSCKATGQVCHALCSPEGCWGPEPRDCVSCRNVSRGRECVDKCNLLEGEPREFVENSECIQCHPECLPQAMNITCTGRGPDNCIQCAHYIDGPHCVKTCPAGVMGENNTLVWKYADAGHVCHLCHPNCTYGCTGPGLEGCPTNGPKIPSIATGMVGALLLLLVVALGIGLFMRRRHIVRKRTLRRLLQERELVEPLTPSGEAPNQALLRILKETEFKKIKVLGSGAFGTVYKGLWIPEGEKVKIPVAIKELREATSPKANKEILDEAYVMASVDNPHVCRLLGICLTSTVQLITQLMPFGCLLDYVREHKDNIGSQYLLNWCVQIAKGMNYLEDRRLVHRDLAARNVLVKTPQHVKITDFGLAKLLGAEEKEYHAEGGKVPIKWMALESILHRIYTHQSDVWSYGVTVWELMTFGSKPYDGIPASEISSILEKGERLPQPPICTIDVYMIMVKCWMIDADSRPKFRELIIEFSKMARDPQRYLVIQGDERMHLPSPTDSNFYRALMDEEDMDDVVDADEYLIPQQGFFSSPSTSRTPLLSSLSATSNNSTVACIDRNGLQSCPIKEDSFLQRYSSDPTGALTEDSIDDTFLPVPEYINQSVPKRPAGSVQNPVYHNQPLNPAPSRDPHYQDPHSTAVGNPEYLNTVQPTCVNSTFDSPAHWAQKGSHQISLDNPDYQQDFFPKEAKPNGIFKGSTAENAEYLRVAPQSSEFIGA

[10] = biological target: T1, Epidermal growth factor receptor; assay: Potency index, ratio of shi-konin IC50 to compound IC50 for inhibition of C-terminal His-tagged N-terminal GST-tagged human EGFR (668 to 1210 residues) expressed in baculovirus infected Sf9 cells after 30 mins in presence of gamma-[32p-ATP] binding assay
[11] = Toxicity in ip dosed Balb/c mouse xenografted with human A549 cells assessed as reduction in body weight at 2 mg/kg, ip administered once every two days for 32 days and measured for every 2 days; assay type: organism-based; details: in vivo
Summary of the method: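 Female BALB/c nude mice (5-6 weeks) received 6×10^6 A549 cells s.c. in the flank. After two weeks (tumours ~90 mm³) they were split into 5 groups (n = 8). Dosing was 2 or 4 mg/kg, dissolved in DMSO, i.p. once every two days for 16 doses; DMSO vehicle served as control. Body weight and tumour volume (L×S²/2) were recorded every two days; mice were killed at day 32.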

[12] = biological target: Tubulin (Homo sapiens) (UniProt P68371+Q9H4B7+P0DPH7+P68366+Q13509+Q71U36+P04350+Q3ZCM7+P07437+P68363+Q9BQE3+Q6PEY2+Q13885+Q9BVA1+Q9BUF5); assay: Inhibition of microtubule polymerization in human A549 cells assessed as polymerized tubulin expression at 1 uM after 24 hrs by immuno blot analysis; assay type: cell-based

SMILES | IC50 [4] | IC50 [5] | IC50 [6] | IC50 [7] | IC50 [8] | IC50 [9] | Ratio IC50 [10] | fold change (FC) [12] | Activity [1] | Activity [2] | CC50 at 24 h [3] | Activity [11]
N#CC(C#N)=NNc1cccc(Cl)c1 [CARBONYL CYANIDE M-CHLOROPHENYLHYDRAZONE] | – | – | – | – | – | – | – | – | 26.5% | 67.9% | – | –
CC(C)=CC[C@@H](OC(=O)/C=C\C(=O)c1ccccc1)C1=CC(=O)c2c(O)ccc(O)c2C1=O | 7.51 µM | 19.4 µM | 17.6 µM | 4.59 µM | 10.3 µM | > 0.15 µM | – | – | – | – | > 100 µM | –
CC(C)=CC[C@@H](OC(=O)/C=C\C(=O)c1cc(Cl)ccc1C)C1=CC(=O)c2c(O)ccc(O)c2C1=O | 13.2 µM | 18.6 µM | 9.34 µM | 10.3 µM | 18.3 µM | 0.146 µM | – | – | – | – | 83.3 µM | –
CC(C)=CC[C@@H](OC(=O)/C=C\C(=O)c1cc(F)ccc1C)C1=CC(=O)c2c(O)ccc(O)c2C1=O | 13.4 µM | 10.1 µM | 14.2 µM | 8.35 µM | 7.26 µM | 0.0234 µM | 6 | – | – | – | 93.5 µM | –
CC(=O)O[C@H]1C(=O)[C@@]2(C)[C@H]([C@H](OC(=O)c3ccccc3)[C@]3(O)C[C@H](OC(=O)[C@H](O)[C@@H](NC(=O)c4ccccc4)c4ccccc4)C(C)=C1C3(C)C)[C@]1(OC(C)=O)CO[C@@H]1C[C@@H]2O | – | – | – | – | – | – | – | 0.82 | – | – | – | –
CC(C)=CC[C@@H](OC(=O)/C=C\C(=O)c1ccc(Cl)cc1)C1=CC(=O)c2c(O)ccc(O)c2C1=O | 8.52 µM | 9.62 µM | 11.4 µM | 11.7 µM | 11.8 µM | 0.0325 µM | – | – | – | – | > 100 µM | –
CC(C)=CC[C@@H](OC(=O)/C=C\C(=O)c1ccc(C)c(C)c1)C1=CC(=O)c2c(O)ccc(O)c2C1=O | 9.12 µM | 14.3 µM | 10.1 µM | 11.3 µM | 15.7 µM | 0.119 µM | – | – | – | – | 88.4 µM | –
CC(C)=CC[C@@H](OC(=O)/C=C\C(=O)c1ccc(C)c(Br)c1)C1=CC(=O)c2c(O)ccc(O)c2C1=O | 15.4 µM | 14.3 µM | 17.2 µM | 4.21 µM | 22.5 µM | > 0.15 µM | – | – | – | – | > 100 µM | –

Further lines, with some results ahead:

IC50 [4] | IC50 [5] | IC50 [6] | IC50 [7] | IC50 [8] | IC50 [9] | Ratio IC50 [10] | fold change (FC) [12] | SMILES | Activity [1] | Activity [2] | CC50 at 24 h [3] | Activity [11]
9.72 µM | 9.14 µM | 8.96 µM | 11.4 µM | 10.2 µM | 0.0452 µM | – | – | CC(C)=CC[C@@H](OC(=O)/C=C\C(=O)c1ccc(C)cc1)C1=CC(=O)c2c(O)ccc(O)c2C1=O | – | – | 64.2 µM | –
6.23 µM | 6.63 µM | 10.1 µM | 8.16 µM | 9.56 µM | 0.105 µM | – | – | CC(C)=CC[C@@H](OC(=O)/C=C\C(=O)c1ccc(C)cc1Cl)C1=CC(=O)c2c(O)ccc(O)c2C1=O | – | – | > 100 µM | –
14.5 µM | 9.37 µM | 15.2 µM | 16.4 µM | 12.4 µM | 0.0508 µM | – | – | CCc1ccc(C(=O)/C=C\C(=O)O[C@H](CC=C(C)C)C2=CC(=O)c3c(O)ccc(O)c3C2=O)cc1 | – | – | 92.4 µM | –
10.2 µM | 7.89 µM | 18.6 µM | 9.17 µM | 16.6 µM | > 0.15 µM | – | – | CC(C)=CC[C@@H](OC(=O)/C=C\C(=O)c1ccc(C)cc1C)C1=CC(=O)c2c(O)ccc(O)c2C1=O | – | – | > 100 µM | –
6.13 µM | 9.55 µM | 7.84 µM | 5.04 µM | 4.28 µM | 0.139 µM | – | – | CC(C)=CC[C@@H](O)C1=CC(=O)c2c(O)ccc(O)c2C1=O [SHIKONIN] | – | – | 12.2 µM | Toxic
12.6 µM | 6.64 µM | 15.1 µM | 13.6 µM | 9.56 µM | 0.12 µM | – | – | CC(C)=CC[C@@H](OC(=O)/C=C\C(=O)c1ccc(C)cc1F)C1=CC(=O)c2c(O)ccc(O)c2C1=O | – | – | > 100 µM | –
– | 7.62 µM | 6.39 µM | 6.14 µM | 5.55 µM | – | – | – | CN(C)C/C=C/C(=O)Nc1cc2c(Nc3ccc(F)c(Cl)c3)ncnc2cc1O[C@H]1CCOC1 [AFATINIB] | – | – | 25.3 µM | –
9.19 µM | 9.31 µM | 8.02 µM | 6.51 µM | 13.3 µM | 0.12 µM | – | – | CC(C)=CC[C@@H](OC(=O)/C=C\C(=O)c1ccc(Br)cc1)C1=CC(=O)c2c(O)ccc(O)c2C1=O | – | – | > 100 µM | –
9.39 µM | 7.68 µM | 8.27 µM | 10.1 µM | 7.25 µM | 0.107 µM | – | – | CC(C)=CC[C@@H](OC(=O)/C=C\C(=O)c1ccc(C)c(F)c1)C1=CC(=O)c2c(O)ccc(O)c2C1=O | – | – | > 100 µM | –
13.1 µM | 5.28 µM | 10.2 µM | 13.2 µM | 10.2 µM | > 0.15 µM | – | – | CC(C)=CC[C@@H](OC(=O)/C=C\C(=O)c1cc(C)ccc1C)C1=CC(=O)c2c(O)ccc(O)c2C1=O | – | – | 78.1 µM | –
